Data published in ChEMBL document CHEMBL3608272, “Design, synthesis and anticancer properties of novel oxa/azaspiro[4,5]trienones as potent apoptosis inducers through mitochondrial disruption” (2015).
One block for each compound: values may come before it. Calls of active or inactive are those of the source. The calls are words filed in the database; no cut-off is given here.

What was measured:
A549 = assay: Anti-proliferative activity against human A549 cells incubated for 48 hrs by SRB assay; assay type: functional; details: A549, 48 h
DU-145 = assay: Anti-proliferative activity against human DU145 cells incubated for 48 hrs by SRB assay; assay type: functional; details: DU-145, 48 h
How it was run: (§1)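 SRB assay. Cells in DMEM with 10% FBS were seeded and grown 24 h at 37 °C in CO2. Compounds were diluted from a 10 mM DMSO stock to 1, 5 and 10 µM, with DMSO at most 0.1%, and exposed 48 h. Cells were fixed with 10% TCA for 60 min at 4 °C and stained 20 min at room temperature with 0.4% SRB in 1% acetic acid. Dye was eluted with 10 mM trizma base and absorbance read at 540 nm. Run in triplicate; GI50 given as mean ± SD of three determinations.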

HepG2 = assay: Anti-proliferative activity against human HepG2 cells incubated for 48 hrs by SRB assay; assay type: functional; details: HepG2, 48 h; how it was run: as §1
MCF7 [1] = assay: Anti-proliferative activity against human MCF7 cells incubated for 48 hrs by SRB assay; assay type: functional; details: MCF7, 48 h; how it was run: as §1
MCF7 [2] = assay: Induction of cell cycle arrest in human MCF7 cells assessed as accumulation at S phase at 1 uM incubated for 48 hrs by propidium iodide staining based flow cytometry (reference value: 0.99%); assay type: functional
How it was run: (§2)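 MCF-7 cells were treated 48 h, harvested, washed in PBS, fixed in ice-cold 70% ethanol and stained with propidium iodide. Phase distribution was measured by flow cytometry and compared with untreated cells.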

MCF7 [3] = assay: Induction of cell cycle arrest in human MCF7 cells assessed as accumulation at sub G1 phase at 0.5 uM incubated for 48 hrs by propidium iodide staining based flow cytometry (reference value: 2.75%); assay type: functional; how it was run: as §2
MCF7 [4] = assay: Induction of apoptosis in human MCF7 cells assessed as early apoptotic cells levels at 0.5 uM incubated for 48 hrs by Annexin V-FITC and propidium iodide staining based flow cytometry (reference value: 3.57%); assay type: functional
MCF7 [5] = assay: Induction of apoptosis in human MCF7 cells assessed as reduction in Bcl2 protein levels at 1 uM incubated for 48 hrs by Western blot method; assay type: functional, cell-based
How it was run: (§3)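 MCF-7 cells were treated for 48 h and lysed in ice-cold RIPA buffer with PMSF, aprotinin, leupeptin, pepstatin and NaF. Protein was quantified by Bradford, and 50 µg per lane was run on 12% SDS-PAGE and transferred to PVDF. Membranes were blocked 2 h in TBST with 5% blocking powder, probed with primary antibody overnight and HRP secondary for 1 h at room temperature, then detected by chemiluminescence.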

MCF7 [6] = assay: Induction of apoptosis in human MCF7 cells assessed as late apoptotic cells levels at 1 uM incubated for 48 hrs by Annexin V-FITC and propidium iodide staining based flow cytometry (reference value: 3.08%); assay type: functional
MCF7 [7] = assay: Induction of apoptosis in human MCF7 cells assessed as increase in p53 protein levels at 1 uM incubated for 48 hrs by Western blot method; assay type: functional, cell-based; how it was run: as §3
MCF7 [8] = assay: Induction of apoptosis in human MCF7 cells assessed as induction of caspase-9 activity at 1 uM incubated for 48 hrs by ELISA method relative to control; assay type: functional
How it was run: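 MCF-7 cells were treated for 48 h, pelleted, washed in PBS and lysed for 15 min. After centrifugation at 20,000 rpm for 15 min, caspase-9 activity in the supernatant was measured with a kit ELISA and expressed relative to untreated control. Mean ± SD of two experiments run in triplicate.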

MCF7 [9] = assay: Induction of apoptosis in human MCF7 cells assessed as increase in Bax protein levels at 1 uM incubated for 48 hrs by Western blot method; assay type: functional, cell-based; how it was run: as §3
MCF7 [10] = assay: Induction of ROS generation in human MCF7 cells at 0.5 uM incubated for 48 hrs by DCFDA dye based flow cytometry (reference value: 1.2%); assay type: functional
MCF7 [11] = assay: Induction of cell cycle arrest in human MCF7 cells assessed as accumulation at G0/G1 phase at 1 uM incubated for 48 hrs by propidium iodide staining based flow cytometry (reference value: 77.79%); assay type: functional; how it was run: as §2
MCF7 [12] = assay: Induction of cell cycle arrest in human MCF7 cells assessed as accumulation at G2/M phase at 1 uM incubated for 48 hrs by propidium iodide staining based flow cytometry (reference value: 11.98%); assay type: functional; how it was run: as §2
MCF7 [13] = assay: Induction of cell cycle arrest in human MCF7 cells assessed as accumulation at G2/M phase at 0.5 uM incubated for 48 hrs by propidium iodide staining based flow cytometry (reference value: 11.98%); assay type: functional; how it was run: as §2
MCF7 [14] = assay: Induction of apoptosis in human MCF7 cells assessed as necrotic cells levels at 1 uM incubated for 48 hrs by Annexin V-FITC and propidium iodide staining based flow cytometry (reference value: 0.86%); assay type: functional
MCF7 [15] = assay: Induction of ROS generation in human MCF7 cells at 1 uM incubated for 48 hrs by DCFDA dye based flow cytometry (reference value: 1.2%); assay type: functional
MCF7 [16] = assay: Induction of apoptosis in human MCF7 cells assessed as increase in p27 protein levels at 1 uM incubated for 48 hrs by Western blot method; assay type: functional, cell-based; how it was run: as §3
MCF7 [17] = assay: Reduction in mitochondrial membrane potential in human MCF7 cells at 0.5 and 1 uM incubated for 48 hrs by JC1 dye staining based flow cytometry; assay type: functional, cell-based
How it was run: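 MCF-7 cells (1 × 10^6 per well) in six-well plates were treated 48 h, trypsinized, washed in PBS and stained with 5 µg/mL JC-1 for 15 min at 37 °C. Cells were rinsed three times, resuspended in prewarmed medium and analysed by flow cytometry in the FL1 and FL2 channels.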

MCF7 [18] = assay: Induction of apoptosis in human MCF7 cells assessed as early apoptotic cells levels at 1 uM incubated for 48 hrs by Annexin V-FITC and propidium iodide staining based flow cytometry (reference value: 3.57%); assay type: functional
MCF7 [19] = assay: Induction of cell cycle arrest in human MCF7 cells assessed as accumulation at sub G1 phase at 1 uM incubated for 48 hrs by propidium iodide staining based flow cytometry (reference value: 2.75%); assay type: functional; how it was run: as §2
MCF7 [20] = assay: Induction of apoptosis in human MCF7 cells assessed as viable cells levels at 1 uM incubated for 48 hrs by Annexin V-FITC and propidium iodide staining based flow cytometry (reference value: 92.5%); assay type: functional
MCF7 [21] = assay: Induction of cell cycle arrest in human MCF7 cells assessed as accumulation at S phase at 0.5 uM incubated for 48 hrs by propidium iodide staining based flow cytometry (reference value: 0.99%); assay type: functional; how it was run: as §2
MCF7 [22] = assay: Induction of apoptosis in human MCF7 cells assessed as viable cells levels at 0.5 uM incubated for 48 hrs by Annexin V-FITC and propidium iodide staining based flow cytometry (reference value: 92.5%); assay type: functional
MCF7 [23] = assay: Induction of apoptosis in human MCF7 cells assessed as late apoptotic cells levels at 0.5 uM incubated for 48 hrs by Annexin V-FITC and propidium iodide staining based flow cytometry (reference value: 3.08%); assay type: functional
MCF7 [24] = assay: Induction of apoptosis in human MCF7 cells assessed as increase in p21 protein levels at 1 uM incubated for 48 hrs by Western blot method; assay type: functional, cell-based; how it was run: as §3
MCF7 [25] = assay: Induction of cell cycle arrest in human MCF7 cells assessed as accumulation at G0/G1 phase at 0.5 uM incubated for 48 hrs by propidium iodide staining based flow cytometry (reference value: 77.79%); assay type: functional; how it was run: as §2
MCF7 [26] = assay: Induction of apoptosis in human MCF7 cells assessed as necrotic cells levels at 0.5 uM incubated for 48 hrs by Annexin V-FITC and propidium iodide staining based flow cytometry (reference value: 0.86%); assay type: functional

SMILES: CN1C(=O)C(c2ccc(CO)cc2)=C(c2ccccc2)C12C=CC(=O)C=C2
GI50 (A549): 13.6 µM
GI50 (DU-145): 11.5 µM
GI50 (HepG2): 7.7 µM
GI50 (MCF7 [1]): 7.6 µM

SMILES: CN1C(=O)C(c2cccc(Cl)c2Cl)=C(c2ccccc2)C12C=CC(=O)C=C2
GI50 (A549): 27.6 µM
GI50 (DU-145): 14 µM
GI50 (HepG2): 10.5 µM
GI50 (MCF7 [1]): 9.9 µM

SMILES: COC(=O)/C=C/C1=C(c2ccccc2)C2(C=CC(=O)C=C2)OC1=O
GI50 (A549): 7.8 µM
GI50 (DU-145): 4.3 µM
GI50 (HepG2): 6.3 µM
GI50 (MCF7 [1]): 1.2 µM

SMILES: CN1C(=O)C(c2cccc3ccccc23)=C(c2ccccc2)C12C=CC(=O)C=C2
GI50 (A549): 17.3 µM
GI50 (DU-145): 6.3 µM
GI50 (HepG2): 6.12 µM
GI50 (MCF7 [1]): 2.4 µM

SMILES: CN1C(=O)C(c2ccc3c(c2)OCO3)=C(c2ccccc2)C12C=CC(=O)C=C2
GI50 (A549): 30.2 µM
GI50 (DU-145): 16.3 µM
GI50 (HepG2): 19.6 µM
GI50 (MCF7 [1]): 6.7 µM

SMILES: CN1C(=O)C(c2cc3ccccc3s2)=C(c2ccccc2)C12C=CC(=O)C=C2
GI50 (A549): 18.8 µM
GI50 (DU-145): 9 µM
GI50 (HepG2): 7.2 µM
GI50 (MCF7 [1]): 4.2 µM

SMILES: COc1ccc(C2=C(c3ccccc3)C3(C=CC(=O)C=C3)N(C)C2=O)cc1
GI50 (A549): 98 µM
GI50 (DU-145): 55.7 µM
GI50 (HepG2): 61.7 µM
GI50 (MCF7 [1]): 45.4 µM

These reach a lower GI50 (A549). Values come first.

GI50 (A549): 7.3 µM
GI50 (DU-145): 4.1 µM
GI50 (HepG2): 3.4 µM
GI50 (MCF7 [1]): 1.8 µM
SMILES: COc1ccc(C2=C(c3ccccc3)C3(C=CC(=O)C=C3)OC2=O)cc1

GI50 (A549): 6.3 µM
GI50 (DU-145): 4.8 µM
GI50 (HepG2): 6.3 µM
GI50 (MCF7 [1]): 3.5 µM
SMILES: O=C1C=CC2(C=C1)OC(=O)C(c1ccc(C(=O)O)cc1)=C2c1ccccc1

GI50 (A549): 4.6 µM
GI50 (DU-145): 0.9 µM
GI50 (HepG2): 1.4 µM
GI50 (MCF7 [1]): 1 µM
SMILES: COc1ccc(F)cc1C1=C(c2ccccc2)C2(C=CC(=O)C=C2)OC1=O
Activity (MCF7 [2]): 1.3%
Activity (MCF7 [3]): 2.89%
Activity (MCF7 [4]): 4.22%
Activity (MCF7 [5]): Active
Activity (MCF7 [6]): 24.21%
Activity (MCF7 [7]): Active
fold change (FC) (MCF7 [8]): 2
Activity (MCF7 [9]): Active
Activity (MCF7 [10]): 16.2%
Activity (MCF7 [11]): 88.42%
Activity (MCF7 [12]): 2.2%
Activity (MCF7 [13]): 9.63%
Activity (MCF7 [14]): 4.77%
Activity (MCF7 [15]): 57.4%
Activity (MCF7 [16]): Active
inhibition (MCF7 [17]): Active
Activity (MCF7 [18]): 6.64%
Activity (MCF7 [19]): 3.25%
Activity (MCF7 [20]): 64.39%
Activity (MCF7 [21]): 1.12%
Activity (MCF7 [22]): 86.85%
Activity (MCF7 [23]): 7.25%
Activity (MCF7 [24]): Active
Activity (MCF7 [25]): 81.44%
Activity (MCF7 [26]): 1.69%

GI50 (A549): 4.6 µM
GI50 (DU-145): 4 µM
GI50 (HepG2): 2.6 µM
GI50 (MCF7 [1]): 3.4 µM
SMILES: O=Cc1ccc(C2=C(c3ccccc3)C3(C=CC(=O)C=C3)OC2=O)s1

GI50 (A549): 4 µM
GI50 (DU-145): 1.9 µM
GI50 (HepG2): 1.5 µM
GI50 (MCF7 [1]): 1 µM
SMILES: O=C1C=CC2(C=C1)OC(=O)C(c1ccc([N+](=O)[O-])cc1)=C2c1ccccc1
Activity (MCF7 [2]): 1.75%
Activity (MCF7 [3]): 4.38%
Activity (MCF7 [4]): 5.87%
Activity (MCF7 [5]): Active
Activity (MCF7 [6]): 28.87%
Activity (MCF7 [7]): Active
fold change (FC) (MCF7 [8]): 2
Activity (MCF7 [9]): Active
Activity (MCF7 [10]): 30.4%
Activity (MCF7 [11]): 89.15%
Activity (MCF7 [12]): 0.76%
Activity (MCF7 [13]): 3.35%
Activity (MCF7 [14]): 3.77%
Activity (MCF7 [15]): 78.5%
Activity (MCF7 [16]): Active
inhibition (MCF7 [17]): Active
Activity (MCF7 [18]): 10.13%
Activity (MCF7 [19]): 3.69%
Activity (MCF7 [20]): 57.24%
Activity (MCF7 [21]): 0.34%
Activity (MCF7 [22]): 85.41%
Activity (MCF7 [23]): 6.76%
Activity (MCF7 [24]): Active
Activity (MCF7 [25]): 84.21%
Activity (MCF7 [26]): 1.96%
